Each structure is given as a SMILES string. The source made the active and inactive calls.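 Rule for the calls, unless noted: active = viability at or below 10% of carrier control in both of two separate runs; inconclusive = viability at or below 10% in only one of the two runs; inactive = the rest.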

Among the data in PubChem BioAssay are viability, differential viability (reversal) and inhibition values, retold here.

Assay [1] can be described thus: reduced viability of SK-BR-3 breast cancer cells – cell-based, 24 h, human, pilot screen (AID 572).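 Note: compound exposure lasted between 18 and 24 h rather than exactly 24 h; 100% = carrier-treated control wells.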 As to conditions: SK-BR-3 viability, CellTiter-Glo luminescence, at 10 µM, stronger effect = lower value.
The nature of assay [2]: HUVEC growth inhibition – cell-based, human, primary screen (AID 575;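 active = viability at or below 30% in both replicate assays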;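 note: 100% = median of untreated cell wells with 0.1% DMSO on each plate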). As to conditions: HUVEC proliferation, CellTiter-Glo luminescence, 72 h; at 10 µM; stronger effect = lower value. Summed up: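 Test system – primary HUVEC, no more than 12 passages · Dosing – one dose, 10 µM final, 0.1% DMSO · Times – 72 h treatment at 37 °C · Measured by – ATP-based CellTiter-Glo luminescent read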
(In general: In ATP-based viability assays light output follows the ATP content of the culture.)

The nature of assay [3]: H69AR cell proliferation blockers – human, duplicate replicates, primary screen (AID 580;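 active = viability at or under a set limit in both replicates, limit being median viability minus 3 SD, cut at about 48% in these data, passing the limit was not always enough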;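 note: 100% = mean luminescence of untreated wells and 0% = no signal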). The note with it: H69AR lung tumor cells viability, ATP luminescence, 72 h; at 10 µM; stronger effect = lower value.
Assay [4] in a line: MRP1 drug-resistance reversers in H69AR cells – cell-based, doxorubicin co-treatment, pilot screen (AID 601;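 active = viability loss from added drug above about 55%, and viability with drug at most 40%, in both replicates, limit read from the data, passing the limit was not always enough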). As to conditions: CellTiter-Glo, 72 h, at 10 µM; for differential viability (reversal): stronger effect = higher value.
The nature of assay [5]: yeast transport mutant growth inhibition pilot in 384-well plates, post-Golgi transport modulator project (AID 636; in the data active = inhibition above about 31%). As to conditions: absorbance 615 nm, about 18 h, stronger effect = higher value.
The nature of assay [6]: growth suppression of yeast trafficking mutant, preliminary HTS, modulators of trafficking downstream of Golgi apparatus project, 1536-format plate, OD 615 nm (AID 637; in the data active = inhibition above about 30%). The note with it: yeast transport mutant growth, absorbance 615 nm, 18 h; stronger effect = higher value.
The mark [7] stands for this setting: H69AR cells + 2 uM doxorubicin, measured here: viability with 2 uM doxorubicin, stronger effect = lower value.
The mark [8] stands for this setting: H69AR cells, compound alone cytotoxicity.

For the molecule `O=C(CSCc1ccc(F)cc1)NC1CCCC1`, the viability in assay [1] was 137% (inactive); in assay [2], 108% (inactive); in assay [3] it was 95.8% (inactive); in assay [4] (setting [7]), 82.2%; in assay [4] (setting [8]), 95.8%. Besides, in assay [4] (H69AR cells + 2 uM doxorubicin), the differential viability (reversal) is 13.6% (inactive). Also, the inhibition in assay [5] was -3.9% (inactive); in assay [6] it was 4.1% (inactive).
For the molecule `O=S(=O)(c1ccc2c(c1)OCCO2)N1CCN(Cc2ccc3c(c2)OCO3)CC1`, the viability in assay [1] is 112% (inactive); in assay [2], 105% (inactive); in assay [3], 88.4% (inactive); in assay [4] (setting [7]) it was 95.1%; in assay [4] (setting [8]) it was 88.4%. The differential viability (reversal) in assay [4] (H69AR cells + 2 uM doxorubicin) was -6.71% (inactive). Further, the values for the inhibition in assay [5] and in assay [6] were -3.24% (inactive) and 1.09% (inactive), respectively.
`Fc1cccc(Cl)c1Cn1nnc2c(NCc3ccccn3)ncnc21`: the viability was 76% (inactive) in assay [1]; 92.9% (inactive) in assay [2]; 105% (inactive) in assay [3]; 91.1% in assay [4] (setting [7]); 105% in assay [4] (setting [8]). The differential viability (reversal) in assay [4] (H69AR cells + 2 uM doxorubicin) was 14.2% (inactive). The inhibition was -4.66% (inactive) in assay [5] and -4.84% (inactive) in assay [6].
For the molecule `CCc1nnc(SCC(=O)NC2CCCCC2)nc1CC`, the viability is 94% (inactive) in assay [1]; 92.5% (inactive) in assay [2]; 97.9% (inactive) in assay [3]; 84.8% in assay [4] (setting [7]); 97.9% in assay [4] (setting [8]). Further, in assay [4] (H69AR cells + 2 uM doxorubicin), the differential viability (reversal) was 13.1% (inactive). Further, the values for the inhibition in assay [5] and in assay [6] were -4.29% (inactive) and -7.7% (inactive), respectively.
For `CC1(C)S[C@@H]2[C@H](NC(=O)[C@H](C(=O)O)c3ccsc3)C(=O)N2[C@H]1C(=O)O`, the viability in assay [1] was 105% (inactive); in assay [2] it was 91.5% (inactive); in assay [3], 102% (inactive); in assay [4] (setting [7]), 99.3%; in assay [4] (setting [8]) it was 102%. Besides, the differential viability (reversal) in assay [4] (H69AR cells + 2 uM doxorubicin) is 2.32% (inactive). Further, the inhibition in assay [5] is -0.26% (inactive); in assay [6] it was -0.17% (inactive).
For the molecule `Cc1ccc(Cl)c(Nc2ccccc2C(=O)O)c1Cl`, the viability in assay [1] was 135% (inactive); in assay [2] it was 47.9% (inactive); in assay [3] it was 91.3% (inactive); in assay [4] (setting [7]), 97.9%; in assay [4] (setting [8]), 91.3%. In addition, the differential viability (reversal) in assay [4] (H69AR cells + 2 uM doxorubicin) is -6.54% (inactive). Also, the figures for the inhibition in assay [5] and in assay [6] were -0.78% (inactive) and 4.67% (inactive), respectively.
For the molecule `COc1ccc(-c2nc(C)sc2CC(=O)O)cc1`, the viability is 100% (inactive) in assay [1]; 103% (inactive) in assay [2]; 95.8% (inactive) in assay [3]; 93.3% in assay [4] (setting [7]); 95.8% in assay [4] (setting [8]). Moreover, the differential viability (reversal) in assay [4] (H69AR cells + 2 uM doxorubicin) is 2.46% (inactive). Further, the inhibition in assay [5] was -2.21% (inactive); in assay [6], 1.31% (inactive).
Regarding `Cn1nc(C(C)(C)C)cc1C(=O)NCc1ccc(N2CCCC2=O)cc1`, the viability was 87% (inactive) in assay [1]; 15.1% (active) in assay [2]; 99% (inactive) in assay [3]; 103% in assay [4] (setting [7]); 99% in assay [4] (setting [8]). Besides, the differential viability (reversal) in assay [4] (H69AR cells + 2 uM doxorubicin) is -3.59% (inactive). Also, the results for the inhibition in assay [5] and in assay [6] were -5.34% (inactive) and 0.91% (inactive), respectively.
`O=C(c1ccc(F)cc1)C1CCN(CCn2c(=O)[nH]c3ccccc3c2=O)CC1`: the viability is 94% (inactive) in assay [1]; 89.5% (inactive) in assay [2]; 96.2% (inactive) in assay [3]; 94.3% in assay [4] (setting [7]); 96.2% in assay [4] (setting [8]). The differential viability (reversal) in assay [4] (H69AR cells + 2 uM doxorubicin) was 1.93% (inactive). In addition, the inhibition in assay [5] was -2.73% (inactive); in assay [6], 1.33% (inactive).
For `COc1ccc(OC)c(N(CC(=O)Nc2cccnc2)S(=O)(=O)c2ccc(OC)c(OC)c2)c1`, the viability in assay [1] was 112% (inactive); in assay [2] it was 91% (inactive); in assay [3], 83.7% (inactive); in assay [4] (setting [7]) it was 85.7%; in assay [4] (setting [8]) it was 83.7%. Besides, the differential viability (reversal) in assay [4] (H69AR cells + 2 uM doxorubicin) is -2.03% (inactive). Besides, the inhibition in assay [5] is -6.58% (inactive); in assay [6] it was 0.91% (inactive).
Consider `COc1cccc(-c2csc(N3CCN(CC(=O)Nc4ccc5c(c4)OCO5)CC3)n2)c1`, for which the viability in assay [1] was 106% (inactive); in assay [2], 78.9% (inactive); in assay [3], 80.3% (inactive); in assay [4] (setting [7]), 81.5%; in assay [4] (setting [8]), 80.3%. In addition, the differential viability (reversal) in assay [4] (H69AR cells + 2 uM doxorubicin) was -1.21% (inactive). Besides, the inhibition in assay [5] is -2.34% (inactive); in assay [6], 0% (inactive).
On to `CNC(=O)NCCN1CCCC1=O`, for which the viability in assay [1] was 110% (inactive); in assay [2], 112% (inactive); in assay [3], 102% (inactive); in assay [4] (setting [7]) it was 87.5%; in assay [4] (setting [8]), 102%. For the same molecule, the differential viability (reversal) in assay [4] (H69AR cells + 2 uM doxorubicin) is 14.5% (inactive). The inhibition is -5% (inactive) in assay [5] and -3.09% (inactive) in assay [6].
With `Cc1nc(NC2=NCN(CCCN3CCOCC3)CN2)nc2c(C)cccc12`, the viability in assay [1] is 158% (inactive); in assay [2] it was 67.4% (inactive); in assay [3], 53.4% (inactive); in assay [4] (setting [7]), 65.8%; in assay [4] (setting [8]), 53.4%. The differential viability (reversal) in assay [4] (H69AR cells + 2 uM doxorubicin) was -12.3% (inactive). Moreover, the inhibition in assay [5] was -4.34% (inactive); in assay [6], 0.16% (inactive).
Take `Cc1cc(C(=O)Nc2nc3c(s2)CCCC3)cs1`: the viability in assay [1] was 93% (inactive); in assay [2], 67.5% (inactive); in assay [3] it was 91.9% (inactive); in assay [4] (setting [7]), 77.8%; in assay [4] (setting [8]), 91.9%. Further, the differential viability (reversal) in assay [4] (H69AR cells + 2 uM doxorubicin) was 14% (inactive). Moreover, the inhibition was -0.14% (inactive) in assay [5] and -7.58% (inactive) in assay [6].
Take `COc1cc(-c2nc(S(=O)(=O)c3ccc(C)cc3)c(N(C)C)o2)cc(OC)c1OC`: the viability in assay [1] was 71% (inactive); in assay [2], 93.2% (inactive); in assay [3], 87.9% (inactive); in assay [4] (setting [7]), 86.3%; in assay [4] (setting [8]), 87.9%. The differential viability (reversal) in assay [4] (H69AR cells + 2 uM doxorubicin) was 1.51% (inactive). Also, the figures for the inhibition in assay [5] and in assay [6] were -8.4% (inactive) and -1.09% (inactive), respectively.
Regarding `CC1CCCC(C)N1CCNC(=O)C1CCN(S(=O)(=O)N2CCCCC2)CC1` (centres undefined), the viability is 93% (inactive) in assay [1]; 110% (inactive) in assay [2]; 104% (inactive) in assay [3]; 90.7% in assay [4] (setting [7]); 104% in assay [4] (setting [8]). In addition, the differential viability (reversal) in assay [4] (H69AR cells + 2 uM doxorubicin) was 13.1% (inactive). Besides, the values for the inhibition in assay [5] and in assay [6] were -1.2% (inactive) and -2.55% (inactive), respectively.
`Cc1cc(NS(=O)(=O)c2ccc(N)cc2)no1`: the viability in assay [1] was 111% (inactive); in assay [2], 98.9% (inactive); in assay [3], 88.9% (inactive); in assay [4] (setting [7]), 101%; in assay [4] (setting [8]) it was 88.9%. Further, in assay [4] (H69AR cells + 2 uM doxorubicin), the differential viability (reversal) is -12.6% (inactive). Further, the figures for the inhibition in assay [5] and in assay [6] were 1.56% (inactive) and -3.5% (inactive), respectively.
As for `CCCCC[C@H](O)/C=C/[C@@H]1[C@@H](CCCCCCC(=O)O)[C@@H](O)C[C@H]1O`, the viability was 113% (inactive) in assay [1]; 89.6% (inactive) in assay [2]; 103% (inactive) in assay [3]; 93.6% in assay [4] (setting [7]); 103% in assay [4] (setting [8]). Moreover, in assay [4] (H69AR cells + 2 uM doxorubicin), the differential viability (reversal) is 9.71% (inactive). Besides, the values for the inhibition in assay [5] and in assay [6] were 0.26% (inactive) and 2.33% (inactive), respectively.

By viability is commonly meant a read-out of living cells in per cent, often relative to untreated cells. What is called inhibition is the relative decrease from the control value, in per cent.
